Rows were chosen to be rich in hits. Some 12% of all compounds tested hit in one or more screens of this group.
Lmaj promast = reduces viability of Leishmania major promastigotes; resazurin fluorescence viability; 200,000 tested, 9% active; inhibition, % at 10 µM; in the data active means inhibition above about 50%;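 further: promastigotes grown with compound for 44 hours at 28 °C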
ROMK primary = human ROMK K+ channel modulation, primary screen; Tet-inducible ROMK, thallium flux fluorescence; actives lie on both sides; AID 1918; 130,000 tested, 2% active; P48048; B-score at 10 µM;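 active means signal ratio slope over the read window, or its plate-corrected B-score, at least 3 SD from the plate mean, either direction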;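 further: B-score of the F/F0 ratio slope over 7 to 12 s after thallium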
WT yeast gro inh = growth inhibition of WT yeast, mitochondrial fusion screen; 190,000 tested, 2.1% active; mitochondrial fusion phenotypic screen, WT strain; AID 1362; inhibition, % at 10 µM; in the data active means inhibition above about 58%; tested in S. cerevisiae
Diaph act CS = diaphorase activation or chemical reduction counter-screen; 190,000 tested, 0.005% active; activation factor at 20 µM; Diaphorase/resazurin coupled assay, resorufin fluorescence, 16 min; stronger effect = higher value; 1 = vehicle wells, 0 = NADH-free wells; AID 1229;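 active means diaphorase activity raised at least twofold by the compound at 20 µM; inactive means activation factor below 2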
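Measured by – red resorufin fluorescence at 544/590 nm excitation/emission · Test system – Clostridium kluyveri diaphorase, purified enzyme · Incubation – reaction time 16 min, room temperature · Buffer or medium – 50 mM HEPES pH 7.4 with 4.542 mM MgCl2, 0.005% Tween 20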
Diaphorase inh = inhibits diaphorase or chemically oxidizes, flagging diaphorase assay artifacts | inhibition, % at 20 µM | 190,000 tested, 0.69% active | diaphorase resazurin-to-resorufin fluorescence, NADH, 16 min; bacterial (C. kluyveri) enzyme, not human;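 active means primary screen inhibition at 20 µM above a set limit, cut at about 50% in these data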
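System: Diaphorase enzyme from Clostridium kluyveri | Amount: Enzyme working solution with 0.14 U/mL diaphorase | Benchmarks: No-NADH positive control and DMSO neutral control | Signal: Fluorescence of resorufin formed from resazurin, Ex 544/Em 590 nm | Schedule: 16-min room-temperature incubation before reading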
Cl transport mod = KCC2 (human) Cl- transport modulation. 190,000 tested, 2.2% active. B-score of Tl+ flux slope (higher = more flux/activation; lower = inhibition) at 10 µM. KCC2 cells, thallium flux FluoZin-2 fluorescence. Q9H2X9;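 active means thallium flux slope and its plate-corrected score both differing from the plate sample mean at a set confidence after two filtering rounds, in either direction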;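 further: slope of fluorescence scaled to starting intensity during 10 to 20 s after thallium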
Target sequence (Q9H2X9 whole entry, looked up): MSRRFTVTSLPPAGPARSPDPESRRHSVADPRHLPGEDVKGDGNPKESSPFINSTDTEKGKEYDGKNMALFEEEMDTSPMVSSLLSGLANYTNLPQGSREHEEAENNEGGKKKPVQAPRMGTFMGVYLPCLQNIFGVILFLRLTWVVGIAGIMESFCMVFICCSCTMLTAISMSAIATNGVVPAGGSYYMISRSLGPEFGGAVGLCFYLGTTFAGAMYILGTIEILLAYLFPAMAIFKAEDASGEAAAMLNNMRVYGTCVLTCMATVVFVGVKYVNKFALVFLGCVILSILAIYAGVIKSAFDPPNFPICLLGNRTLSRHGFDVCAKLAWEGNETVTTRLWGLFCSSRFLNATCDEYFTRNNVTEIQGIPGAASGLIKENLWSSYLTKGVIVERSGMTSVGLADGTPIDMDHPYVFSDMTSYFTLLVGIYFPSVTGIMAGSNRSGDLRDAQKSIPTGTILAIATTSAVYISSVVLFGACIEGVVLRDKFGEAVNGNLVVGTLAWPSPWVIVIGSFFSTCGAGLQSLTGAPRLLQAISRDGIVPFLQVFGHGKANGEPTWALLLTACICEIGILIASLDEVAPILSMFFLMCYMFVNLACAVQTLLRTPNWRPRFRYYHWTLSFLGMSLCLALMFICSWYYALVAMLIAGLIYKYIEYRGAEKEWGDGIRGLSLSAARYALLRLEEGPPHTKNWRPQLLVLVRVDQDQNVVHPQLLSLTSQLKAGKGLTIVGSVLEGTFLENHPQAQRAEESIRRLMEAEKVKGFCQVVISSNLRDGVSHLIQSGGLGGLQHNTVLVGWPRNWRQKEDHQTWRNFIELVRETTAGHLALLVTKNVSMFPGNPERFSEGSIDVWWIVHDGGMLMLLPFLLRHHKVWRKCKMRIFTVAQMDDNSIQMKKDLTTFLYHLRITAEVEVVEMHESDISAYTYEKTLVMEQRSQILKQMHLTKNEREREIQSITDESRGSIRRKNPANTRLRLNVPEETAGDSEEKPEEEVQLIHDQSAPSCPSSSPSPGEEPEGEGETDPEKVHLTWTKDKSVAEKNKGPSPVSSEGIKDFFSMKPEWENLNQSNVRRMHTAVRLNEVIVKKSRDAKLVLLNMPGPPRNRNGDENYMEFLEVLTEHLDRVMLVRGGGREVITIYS
A number is an active result; – = inactive; · = no result given.

SMILES	Lmaj promast	ROMK primary	WT yeast gro inh	Diaph act CS	Diaphorase inh	Cl transport mod
C=CC[n+]1c(-c2ccccc2)csc1NC(C)(C)C	–	–	–	–	–	–
C=CCNC(=O)c1onc(CSc2ccccc2CC)c1C(=O)O	–	·	–	–	–	–
Cc1cccc(-n2ncc3c(N4CC(C)CC(C)C4)ncnc32)c1 (configuration not stated)	–	·	78	–	–	·
COc1cc(C2SCC(=O)N2c2nnc(C34CC5CC(CC(C5)C3)C4)s2)cc(OC)c1OC (configuration not stated)	–	·	–	–	–	·
O=C(NC1CCN(C(=O)N2c3ccccc3Sc3ccccc32)CC1)c1ccccc1Cl	95	·	–	–	–	–
CCN(CC)S(=O)(=O)c1cccc(NC(=O)/C=C/c2ccc([N+](=O)[O-])cc2)c1	–	·	–	–	–	–
Cc1cccc(OC(=O)n2c(=S)oc3cc(Cl)ccc32)c1	–	·	–	–	–	4.7
Cc1ccc(Nc2nnc(SCC3CCCCO3)s2)cc1 (configuration not stated)	–	–	–	–	–	–
CCCCN(C(=O)CSc1nnc(Nc2ccccc2)s1)c1c(N)n(CCC)c(=O)[nH]c1=O	–	–	–	–	–	–
CN1CC(c2ccc(C#N)cc2)C2(COc3ccccc3C2=O)C12C(=O)Nc1ccccc12 (configuration not stated)	90.0	·	–	–	–	–
O=c1[nH]c(CN2CCN(S(=O)(=O)c3ccc(Cl)cc3)CC2)nc2cc(Cl)ccc12	–	·	–	–	–	–
O=C(NC1CCN(Cc2ccccc2)CC1)c1ccc2c(c1)OCCCO2	·	·	·	·	·	–
CC(NC(=O)Cc1ccccc1)c1cc2c(cc1Br)OCCCO2 (configuration not stated)	–	–	–	–	–	·
CN(C)c1nc(OCCNC(=O)COc2ccc(Cl)cc2Cl)nc(N2CCOCC2)n1	–	–	–	–	–	–
C=CCNc1nc(NCC)nc(N2CCOCC2)n1	–	·	–	–	–	–
CC1CCN(CCOc2cc(Cl)ccc2Cl)CC1	84.8	·	–	–	–	–
CCCS(=O)(=O)N1CCN(CCCc2ccccc2)CC1	79	·	–	–	–	·
Cc1ccc(NC(=S)N(CCN(C)C)C(C)c2ccco2)cc1Cl (configuration not stated)	·	·	·	·	·	–
CCc1ccccc1Nc1nc(N)nc(CSCC(=O)Nc2ccc(C)c(C)c2)n1	85.0	·	–	–	–	–
Cc1cccc(OCC(=O)N2CCC(N3CCOCC3)CC2)c1	92	–	–	–	–	·
O=[N+]([O-])c1ccccc1-c1cc(-c2ccccc2O)n[nH]1	58.4	–	–	–	–	–
Cc1ccc(CC2CC(=O)N(c3nc4ccccc4s3)C2=O)cc1 (configuration not stated)	–	–	–	–	–	–
NC(N)=N/N=C/c1cccc([N+](=O)[O-])c1O	–	–	–	–	–	–
C/C(=N\N=C(N)N)c1ccc(Cl)c(Cl)c1	101	–	–	–	–	–
NCCc1nc(-c2ccccc2)cs1	–	–	–	–	–	–
SMILES	Lmaj promast	ROMK primary	WT yeast gro inh	Diaph act CS	Diaphorase inh	Cl transport mod
COC(=O)/C(=C/c1ccco1)NC(=O)c1ccco1	80	–	–	–	–	–
Cc1cc2nc3n(c2cc1C)CC1CC(C(=O)NCc2ccco2)N(C)C31 (configuration not stated)	·	·	·	·	·	–
O=C(c1cccc(F)c1)N1CCN(CC2CC3C=CC2C3)CC1 (configuration not stated)	85	–	–	–	–	–
O=C(CN1CCN(Cc2ccc(Cl)cc2)C1=O)NCCCN1CCOCC1	–	·	–	–	–	·
COc1ccccc1NC(=S)NC1CCCCC1	–	–	–	–	–	–
Clc1cccc(CN2CCN(Cc3nc(CCc4ccccc4)no3)CC2)c1	64	–	–	–	–	·
COc1cccc(/C=N/Nc2ncnc3c2ncn3Cc2ccccc2)c1O	88	·	–	–	–	–
CC1=CC(=C(C#N)C#N)C=C(C)N1Cc1ccccc1	–	–	–	–	–	–
Cc1ccc(C(C(=O)NC2CCCCC2)N(C(=O)Cc2c[nH]c3ccccc23)c2ccccc2C)o1 (configuration not stated)	–	–	–	–	–	–
CCN(c1cccc(C)c1)S(=O)(=O)c1ccc2c(c1)CCN2C(C)=O	94.5	–	–	–	–	–
O=S(=O)(Nc1nc2ccccc2nc1N1CCc2ccccc2C1)c1ccc(Cl)cc1	57.5	·	–	–	–	–
CC(C)(C)c1cc(C(=O)NCc2ccccc2)ccn1	–	·	–	–	–	–
Cc1c(NC(=S)NC(=O)c2cc3ccccc3o2)c(=O)n(-c2ccccc2)n1C	52.6	–	–	–	–	–
CC(CCc1ccccc1)NC(=O)COC(=O)C1CCC(C(C)(C)C)CC1 (configuration not stated)	–	·	–	–	–	–
CC(NCc1cccc(OCc2ccccc2)c1)C(O)c1ccccc1 (configuration not stated)	100.4	–	–	–	–	–
CC(C)c1nc2oc3c(N(C)CCO)ncnc3c2c2c1CCC2	·	–	·	·	·	–
COc1ccc(CNC(=O)C2CC(=O)N(c3ccc(OCC(=O)N4C(C)CCCC4C)cc3)C2)cc1 (configuration not stated)	–	–	64	–	–	·
COc1cc(CN2CCC(C(=O)N3CCCC(C)C3)CC2)cc(Br)c1O (configuration not stated)	76	–	–	–	–	·
NCCCC[C@@H]1NC(=O)c2cc([N+](=O)[O-])cc(I)c2SC[C@@H](C(=O)NCC(N)=O)NC(=O)CNC1=O	–	–	–	–	–	–
c1ccc(CCn2nnnc2C(c2cccnc2)N2CCN(c3ccccc3)CC2)cc1 (configuration not stated)	96.7	·	–	–	–	–
CC(C)[C@H](NC(=O)c1cccc(S(=O)(=O)N2CCOCC2)c1)C(=O)Nc1nc2ccccc2s1	–	–	–	–	–	–
CC12CC3CC(C)(C1)CC(NCc1ccncc1)(C3)C2	82.5	–	–	–	–	–
CC(C)c1nc(=S)c2ccccc2[nH]1	–	·	–	–	–	19
CC1CCCN(Cc2nc(Cc3ccccc3Cl)no2)C1 (configuration not stated)	–	–	–	–	–	·
O=C(CCCCn1c(=O)c2ccccc2n(Cc2ccccc2)c1=O)NC1CCN(Cc2ccccc2)CC1	73	–	–	–	–	–
SMILES	Lmaj promast	ROMK primary	WT yeast gro inh	Diaph act CS	Diaphorase inh	Cl transport mod
CCN1C(=O)/C(=C\N(C)C)S/C1=N\S(=O)(=O)c1ccc(C)cc1	–	–	–	–	–	–
CCOC(=O)C1CCN(c2ncnc3c2[nH]c2cccc(OC)c23)CC1	73.1	–	–	–	–	·
c1ccc(CCn2nnnc2C(c2cccs2)N2CCN(Cc3ccc4c(c3)OCO4)CC2)cc1 (configuration not stated)	79.9	-3.06	–	–	–	–
O=C(Cc1ccccc1)NC(Nc1cccc2ccccc12)C(Cl)(Cl)Cl (configuration not stated)	–	·	–	–	68.7	–
COc1cc(/C=C2\COC/C(=C\c3cc(OC)c(OC)c(OC)c3)C2=O)cc(OC)c1OC	·	·	·	·	·	–
Cc1ccc2c(c1)-c1c(ssc1=S)C(C)(C)N2C(=O)CSC1=NCCS1	87.2	·	–	–	–	·
O=C(CSc1nncn1-c1ccccc1)Nc1cccc(S(=O)(=O)N2CCCCC2)c1	63	–	–	–	–	–
